The text below walks through data of ChEMBL document CHEMBL3102749, “Antiprotozoal activity of dicationic 3,5-diphenylisoxazoles, their prodrugs and aza-analogues” (Bioorg Med Chem, 2014).

The source made the active and inactive calls. No cut-off for these calls is given here.

Data set [1] concerns Trypanosoma brucei rhodesiense. The data set is described as follows: Trypanocidal activity against bloodstream form of Trypanosoma brucei rhodesiense STIB900 infected in NMRI mouse assessed as mean survival days at 5 mg/kg, ip qd administered for 4 days. The data set is classed as functional. Put shortly:
(§1)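 Mice infected with T. b. rhodesiense STIB900 (acute model) dosed once daily for 4 consecutive days, ip (diamidines) or oral (prodrugs). Cure means survival to 60 days post infection without parasitemia relapse. Mean survival days post infection are averaged over all mice, with cured mice counted as >60 days.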

Data set [2] deals with Trypanosoma brucei rhodesiense. The data set is described as follows: Trypanocidal activity against bloodstream form of Trypanosoma brucei rhodesiense STIB900 infected in NMRI mouse assessed as mean parasitemia relapse day at 5 mg/kg, ip qd administered for 4 days. Type of data set: functional. The settings on record: route intraperitoneal. Put shortly:
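Mice infected with STIB900 received 4 consecutive daily intraperitoneal doses, 4 mice per group. The secondary endpoint was mean relapse day post-infection, which separates weaker compounds; mice surviving 60 days without parasitemia relapse were scored as cured.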

Data set [3] deals with Trypanosoma brucei rhodesiense. The data set is described as follows: Trypanocidal activity against bloodstream form of Trypanosoma brucei rhodesiense STIB900 infected in NMRI mouse assessed as decrease in parasitemia at 5 mg/kg, ip qd administered for 4 days measured once per week until 60 days by microscopic analysis. More on the design: dose 5 mg/kg. Type of data set: functional, organism-based. Put shortly:
(§2)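 Mice infected with T. b. rhodesiense STIB900 received one dose daily for 4 consecutive days, 4 mice per group. Diamidines were given intraperitoneally and prodrugs orally. The primary endpoint was cures per group: a mouse counted as cured if it survived 60 days post-infection without parasitemia relapse.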

A short description of data set [4]: Selectivity index, ratio of IC50 for rat L6 cells to IC50 for chloroquine/pyrimethamine-resistant Plasmodium falciparum K1 infected in human red blood cells. Conditions: read-out: Ratio IC50. Type of data set: toxicity, cell-based. In a few lines: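 Ratio of IC50 in L6 rat myoblast cytotoxicity assay to IC50 against P. falciparum K1; each IC50 is the mean of two independent assays.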

Data set [5] can be described thus: Selectivity index, ratio of IC50 for rat L6 cells to IC50 for Trypanosoma brucei rhodesiense STIB900. Type of data set: toxicity, cell-based. The settings on record: read-out: Ratio IC50. Put shortly: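 Ratio of IC50 in L6 rat myoblast cytotoxicity assay to IC50 against T. b. rhodesiense STIB900; each IC50 is the mean of two independent assays.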
The subject of data set [6] is L6. The data set is described as follows: Cytotoxicity against rat L6 cells assessed as cell viability after 70 hrs by Alamar blue assay. Type of data set: cell-based. Conditions: L6, 70 h. On the technique in general: Alamar Blue is a resazurin reagent that responds to reducing activity.
Data set [7] has as its system Plasmodium falciparum. The data set is described as follows: Antiplasmodial activity against chloroquine/pyrimethamine-resistant Plasmodium falciparum K1 infected in human red blood cells assessed as [3H]-hypoxanthine incorporation incubated for 48 hrs prior to [3H]-hypoxanthine addition measured after 24 hrs by liquid scintillation counting analysis. The data set is classed as functional, organism-based.

In data set [8] the test system is Trypanosoma brucei rhodesiense. The data set is described as follows: Antitrypanosomal activity against Trypanosoma brucei rhodesiense STIB900 assessed as growth inhibition after 70 hrs by Alamar blue assay. The data set is classed as functional, organism-based. The settings on record: STIB900, 70 h.
The subject of data set [9] is Trypanosoma brucei rhodesiense. The data set is described as follows: Trypanocidal activity against bloodstream form of Trypanosoma brucei rhodesiense STIB900 infected in NMRI mouse assessed as mean survival days at 25 mg/kg, po qd administered for 4 days. Type of data set: functional. In a few lines: as §1
Data set [10] concerns Trypanosoma brucei rhodesiense. The data set is described as follows: Trypanocidal activity against bloodstream form of Trypanosoma brucei rhodesiense STIB900 infected in NMRI mouse assessed as decrease in parasitemia at 25 mg/kg, po qd administered for 4 days measured once per week until 60 days by microscopic analysis. Type of data set: functional, organism-based. Details: dose 25 mg/kg. Put shortly: as §2

As for `Cl.Cl.N=C(N)c1cccc(-c2cc(-c3ccc(C(=N)N)cc3[N+](=O)[O-])on2)c1`, the MSD entry in [1] was “inactive”. Besides, the Time in data set [2] turned out to be 12.25 days. Further, in data set [3], the outcome was inactive.

Usually IC50 stands for the concentration that gives 50% inhibition. As to `Cl.Cl.N=C(N)c1ccc(-c2cc(-c3ccc(C(=N)N)nc3)no2)cc1`, the Time in [2] turned out to be 25.7 days. The selectivity ratio in [4] is 6330; in [5] it was 423. Further, the figures for the IC50 in data set [6], in [7] and in data set [8] were 2490 nM, 0.4 nM and 5.9 nM, respectively.

Turning to `Cl.Cl.N=C(N)c1ccc(-c2cc(-c3cc(C(=N)N)ccc3[N+](=O)[O-])no2)cc1`, the MSD in [1] (route intraperitoneal) is 29.75 days. Also, the Time in data set [2] amounted to 17 days. In [3], the result was inactive.

As for `Cl.Cl.Cl.N=C(N)c1ccc(-c2cc(-c3cc(C(=N)N)ccc3Cl)no2)cc1`, the MSD result in [1] is “inactive”. Besides, the Time in data set [2] was found to be 7.75 days. Further, the result in data set [3] was inactive.

As to `CO/N=C(\N)c1ccc(-c2cc(-c3cccc(/C(N)=N/OC)c3)on2)cc1.Cl.Cl`, the MSD in data set [9] was determined as 31.25 days. The result in data set [10] was inactive.

Turning to `Cl.Cl.N=C(N)c1ccc(-c2cc(-c3cccc(C(=N)N)c3)on2)nc1`, the MSD in data set [1] (route intraperitoneal) is above 60 days. Further, the Time in [2] amounted to 53 days. For the same molecule, the selectivity ratio in [4] was 17400; in data set [5], 8900. For the same molecule, the IC50 in data set [6] is 121000 nM; in data set [7] it was 7 nM; in data set [8], 13.6 nM.

On to `CO/N=C(\N)c1ccc(-c2cc(-c3cc(/C(N)=N/OC)ccc3[N+](=O)[O-])no2)cc1.Cl.Cl`, for which the MSD in data set [9] is 13.5 days. In [10], the result was inactive.

As for `COc1ccc(C(=N)N)cc1-c1cc(-c2cc(C(=N)N)ccc2OC)on1.Cl.Cl`, the MSD in [1] (route intraperitoneal) is above 50 days. The Time in data set [2] was 26 days. Besides, in [3], the outcome was inactive.

Turning to `CO/N=C(\N)c1cccc(-c2cc(-c3ccc(/C(N)=N/OC)cc3OC)on2)c1.Cl.Cl`, in [9], the MSD was found to be 7.25 days. Also, the result in [10] was inactive.

With `Cl.Cl.N=C(N)c1ccc(-c2cc(-c3ccc(C(=N)N)nc3)on2)cn1`, the Time in data set [2] was 24 days. Further, the values for the selectivity ratio in data set [4] and in data set [5] were 6650 and 398, respectively. The concentration for half-maximal inhibition (IC50) in data set [6] was found to be 2460 nM; in data set [7], 0.4 nM; in data set [8] it was 6.2 nM.

On to `COc1ccc(C(=N)N)cc1-c1cc(-c2cccc(C(=N)N)c2)no1.Cl.Cl`, for which the MSD result in data set [1] is “inactive”. Moreover, in data set [2], the Time was found to be 22.3 days.

Consider `CO/N=C(\N)c1cccc(-c2cc(-c3ccc(/C(N)=N/OC)cc3Cl)on2)c1.Cl.Cl.Cl`, for which the MSD in [9] amounted to 14 days. For the same molecule, the outcome in data set [10] was inactive.

Consider `Cl.Cl.N/C(=N\O)c1ccc(-c2cc(-c3cccc(/C(N)=N/O)c3)no2)cc1`, for which the MSD in data set [9] came to 20 days. Besides, the outcome in [10] was inactive.

With `Cl.Cl.Cl.N=C(N)c1ccc(-c2cc(-c3cc(C(=N)N)ccc3Cl)on2)cc1`, the MSD result in [1] is “inactive”. Moreover, the Time in data set [2] turned out to be 8.75 days. In addition, in [3], the result was inactive.

For `COc1cc(/C(N)=N/O)ccc1-c1cc(-c2cccc(/C(N)=N/O)c2)no1.Cl.Cl`, the MSD in [9] was 8 days. Further, the result in data set [10] was inactive.

With `COc1cc(C(=N)N)ccc1-c1cc(-c2cccc(C(=N)N)c2)no1.Cl.Cl`, the MSD result in data set [1] was “inactive”. The Time in data set [2] turned out to be 18 days. Also, the outcome in data set [3] was inactive.

In the case of `Cl.Cl.N=C(N)c1ccc(-c2cc(-c3cc(C(=N)N)ccn3)no2)cc1`, in [2], the Time came out at 15.5 days. Also, the result in data set [3] was inactive. Also, the selectivity ratio in data set [4] was 14200; in data set [5] it was 1350. In addition, the IC50 in data set [6] is 71200 nM; in data set [7] it was 5 nM; in [8], 52.8 nM.

Consider `Cl.Cl.N=C(N)c1cccc(-c2cc(-c3ccc(C(=N)N)cc3[N+](=O)[O-])no2)c1`, for which, in [1], the MSD result is “inactive”. In data set [2], the Time was determined as 13 days. Further, in [3], the result was inactive.

As for `CO/N=C(\N)c1ccc(-c2cc(-c3ccc(/C(N)=N/OC)cc3OC)on2)cc1.Cl.Cl`, the MSD in data set [9] turned out to be 15.75 days. In data set [10], the result was inactive.

As for `Cl.Cl.Cl.N/C(=N\O)c1ccc(-c2cc(-c3ccc(/C(N)=N/O)cc3Cl)on2)cc1`, the MSD in data set [9] was above 36.5 days. For the same molecule, in data set [10], the result was inactive.

Take `COc1ccc(/C(N)=N/O)cc1-c1cc(-c2ccc(/C(N)=N/O)cc2)on1.Cl.Cl`: in data set [9], the MSD was determined as 18.25 days. Also, in data set [10], the outcome was inactive.

As for `CO/N=C(\N)c1ccc(-c2cc(-c3ccc(/C(N)=N/OC)cc3OC)no2)cc1.Cl.Cl`, the MSD in [9] stood at 27 days. In data set [10], the outcome was inactive.

Regarding `Cl.Cl.N=C(N)c1ccc(-c2cc(-c3cncc(C(=N)N)c3)no2)cc1`, in data set [2], the Time amounted to 15 days. Further, the selectivity ratio in [4] came out at 1170; in [5], 270. Besides, the 50% inhibitory concentration (IC50) is 4320 nM in [6], 3.7 nM in data set [7] and 16 nM in [8].

On to `CO/N=C(\N)c1ccc(-c2cc(-c3ccc(/C(N)=N/OC)cc3Cl)on2)cc1.Cl.Cl.Cl`, for which the MSD in data set [9] was found to be 39 days. In addition, in data set [10], the outcome was inactive.

For `COc1cc(C(=N)N)ccc1-c1cc(-c2cccc(C(=N)N)c2)on1.Cl.Cl`, the MSD entry in [1] is “inactive”. The Time in data set [2] was found to be 36.25 days. The outcome in data set [3] was inactive.

For `COc1cc(/C(N)=N/O)ccc1-c1cc(-c2ccc(/C(N)=N/O)cc2OC)on1.Cl.Cl`, the MSD in data set [9] is 12 days. The result in data set [10] was inactive.

In the case of `Cl.N=C(N)c1cncc(-c2cc(-c3ccc(C(=N)N)nc3)no2)c1`, the MSD in [1] (route intraperitoneal) is above 60 days. Also, the Time in [2] stood at 60 days. Moreover, the selectivity ratio in data set [4] was 440; in data set [5] it was 111. Also, the half-maximal inhibitory concentration (IC50) in [6] amounted to 2110 nM; in [7], 4.8 nM; in data set [8], 19.1 nM.

Consider `Cl.Cl.N/C(=N\O)c1cccc(-c2cc(-c3cccc(/C(N)=N/O)c3)on2)c1`, for which the MSD in [9] was determined as 7.5 days. In addition, in data set [10], the outcome was inactive.

As for `COc1c(/C(N)=N/O)cccc1-c1cc(-c2ccc(/C(N)=N/O)cc2)no1.Cl.Cl`, in [9], the MSD is 25.75 days. In addition, the result in data set [10] was inactive.

As to `Cl.Cl.N=C(N)c1cncc(-c2cc(-c3ccc(C(=N)N)nc3)on2)c1`, the Time in [2] was 25.25 days. In addition, in data set [3], the outcome was inactive. Besides, the figures for the selectivity ratio in data set [4] and in data set [5] were 1400 and 206, respectively. The IC50 amounted to 4910 nM in data set [6], 3.5 nM in data set [7] and 23.9 nM in data set [8].

For the molecule `CO/N=C(\N)c1ccc(-c2cc(-c3cccc(/C(N)=N/OC)c3)no2)cc1.Cl.Cl`, the MSD in [9] turned out to be 8 days. Besides, the result in data set [10] was inactive.

With `COc1cc(/C(N)=N/O)ccc1-c1cc(-c2ccc(/C(N)=N/O)cc2)no1.Cl.Cl`, in data set [9], the MSD is 26.25 days. For the same molecule, in data set [10], the result was inactive.
